pEC50: −log10 of the molar value. ≈ marks a conversion by molar mass, not a printed value.
Assays:
[1] = Octanol-water distribution coefficient, logD of the compound at pH 7.4 by HPLC-based analysis; type: physicochemical
Plasmodium falciparum [2] = test: Antimalarial activity against chloroquine-resistant Plasmodium falciparum Dd2 assessed as inhibition of parasite growth incubated for 72 hrs by SYBR green I-based DNA quantification assay; type: functional, organism-based; conditions: Dd2, 72 h
[3] = Cytotoxicity against human HepG2 cells assessed as reduction in cell viability incubated for 48 hrs by MTS assay; type: toxicity, cell-based
Outline: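 HepG2 human hepatoma cells were seeded at 2,500 cells/well in 384-well plates and incubated 24 h. Serial compound dilutions (0–40 μM range) were added, then cells were incubated a further 48 h.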

[4] = Octanol-water distribution coefficient, logD of the compound at pH 3 by HPLC-based analysis; type: physicochemical
[5] = Selectivity index, ratio of EC50 for cytotoxicity against human HepG2 cells to EC50 for antimalarial activity against chloroquine-resistant Plasmodium falciparum Dd2; type: toxicity, cell-based; conditions: read-out: Ratio EC50
Outline: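 Human HepG2 hepatoma cells were seeded at 2,500 cells/well and grown 24 h. Serial dilutions of compound (0–40 μM) were then added for another 48 h. […] SI = EC50(HepG2)/EC50(Dd2).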

[6] = Aqueous solubility of the compound at pH 2 by HPLC analysis; type: physicochemical; conditions: aqueous solution
Outline: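 Aqueous solubility was measured at pH 2.0 with an in-house HPLC assay. Values are reported as bins: ≤10 μM, 10–20 μM, 20–40 μM, 40–80 μM and ≥80 μM.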

[7] = Aqueous solubility of the compound at pH 6.5; conditions: aqueous solution
Plasmodium falciparum [8] = test: Antiplasmodial activity against chloroquine-sensitive Plasmodium falciparum D6 assessed as inhibition of parasite growth incubated for 48 hrs by time zero-[3H]hypoxanthine incorporation assay; type: functional, organism-based
Plasmodium falciparum [9] = test: Antiplasmodial activity against artemisinin-resistant Plasmodium falciparum ARC08-022 assessed as inhibition of parasite growth incubated for 48 hrs by time zero-[3H]hypoxanthine incorporation assay; type: functional, organism-based

Row | SMILES | logD [1] | pEC50 (Plasmodium falciparum [2]) | EC50 at 48 h [3] [nM] | logD [4] | selectivity ratio [5] | solubility [6] [µM] | solubility [7] [µM] | pEC50 (Plasmodium falciparum [8]) | pEC50 (Plasmodium falciparum [9])
1 | O=C(Cc1ccc(F)c(F)c1)N1CCC2(CC1)CC(O)c1ccc3ccccc3c1O2 (stereo not given) | 2.46 | < 5.60 | 5000 | 2.04 | < 1 | – | – | – | –
2 | c1ccc2c3c(ccc2c1)CCC1(CCN(CCC2CCCCC2)CC1)O3 | 4.74 | 5.83 | 2000 | – | 1.1 | 40 (≈ 14.5 µg/mL) | – | – | –
3 | c1ccc(CCCN2CCC3(CCc4ccc5ccccc5c4O3)CC2)cc1 | – | 5.85 | > 20000 | – | > 45.6 | – | – | – | –
4 | C1=CC2(CCNCC2)Oc2c1ccc1ccccc21 | – | 6.31 | > 20000 | – | > 45.6 | – | – | – | –
5 | CCN1CCC[C@]2(CC(=O)c3ccc4ccccc4c3O2)C1 | – | < 5.60 | 5000 | – | 1.3 | – | – | – | –
6 | O=C1CC2(CCN(CCC3CCCCC3)CC2)Oc2c1ccc1ccccc21 | 4.5 | 6.15 | 16000 | 2.99 | 31.2 | 20 (≈ 7.55 µg/mL) | 10 (≈ 3.78 µg/mL) | – | –
7 | O=C1C[C@@]2(CCCN(CCc3ccc(F)c(F)c3)C2)Oc2c1ccc1ccccc21 | – | 6.48 | 14000 | – | 34.2 | – | – | – | –
8 | c1ccc2c3c(ccc2c1)CCC1(CCNCC1)O3 | 2.33 | < 5.60 | > 20000 | 1.97 | 4 | 40 (≈ 10.1 µg/mL) | 20 (≈ 5.07 µg/mL) | – | –
9 | O=C(Cc1ccc(F)c(F)c1)N1CCC2(CCc3ccc4ccccc4c3O2)CC1 | 4.04 | < 5.60 | 5000 | 4.02 | < 1 | – | – | – | –
10 | O=C(CN1CCC2(CCc3ccc4ccccc4c3O2)CC1)c1ccc(F)c(F)c1 | – | < 5.60 | > 20000 | – | – | 20 (≈ 8.15 µg/mL) | 20 (≈ 8.15 µg/mL) | – | –
11 | CCN1CCC2(CCc3ccc4c(c3O2)CCCC4)CC1 | – | < 5.60 | 5000 | – | < 1 | – | – | – | –
12 | CCN1CCC[C@@]2(CC(O)c3ccc4ccccc4c3O2)C1 (stereo not given in full) | – | 6.20 | > 20000 | – | > 28.8 | – | – | – | –
13 | O[C@@H](CN1CCC2(CC1)C[C@H](O)c1ccc3ccccc3c1O2)c1ccc(F)c(F)c1 | – | 5.89 | > 20000 | – | > 15 | – | – | – | –
14 | OC1CC2(CCNCC2)Oc2c1ccc1ccccc21 (stereo not given) | 2.46 | 6.29 | > 20000 | 2.04 | > 54.5 | 40 (≈ 10.8 µg/mL) | ≤ 10 | – | –
15 | O=C1CC2(CCN(C(=O)Cc3ccc(F)c(F)c3)CC2)Oc2c1ccc1ccccc21 | 4.03 | < 5.60 | 18000 | 4 | < 3.6 | – | ≤ 10 | – | –
16 | O=C1CC2(CCN(CCc3ccc(F)c(F)c3)CC2)Oc2c1ccc1ccccc21 | 3.81 | < 5.60 | > 20000 | 2.56 | 4 | ≥ 80 | 10 (≈ 4.07 µg/mL) | 6.59 | 6.07
17 | O=C1CC2(CCN(CCCc3ccccc3)CC2)Oc2c1ccc1ccccc21 | – | 6.32 | > 20000 | – | > 36.5 | – | – | – | –
18 | c1cc2c(c3c1CCCC3)OC1(CCNCC1)CC2 | – | < 5.60 | > 20000 | – | 4 | – | – | – | –
19 | O[C@H](CN1CCC2(CC1)C[C@@H](O)c1ccc3ccccc3c1O2)c1ccc(F)c(F)c1 | – | < 5.60 | 17000 | – | < 7 | – | – | – | –
20 | OC1CC2(CCN(CCc3ccc(F)c(F)c3)CC2)Oc2c1ccc1ccccc21 (stereo not given) | 3.15 | 6.28 | > 20000 | 2.62 | > 32.5 | ≥ 80 | ≥ 80 | – | –
21 | O=C1CC2(CCN(Cc3ccccc3)CC2)Oc2c1ccc1ccccc21 | – | < 5.60 | 11000 | – | 4 | – | – | – | –
22 | O[C@@H]1CC2(CCN(C[C@H](O)c3ccc(F)c(F)c3)CC2)Oc2c1ccc1ccccc21 | – | 5.97 | 17000 | – | 16 | – | – | – | –
23 | CCN1CCC2(CC1)CC(=O)c1ccc3ccccc3c1O2 | 2.19 | < 5.60 | 18000 | 1.65 | 4.7 | ≥ 80 | ≥ 80 | – | –
24 | Fc1ccc(CCN2CCC3(C=Cc4ccc5ccccc5c4O3)CC2)cc1F | – | 5.70 | 13000 | – | 7.2 | – | – | – | –
25 | O=C1CC2(CCNCC2)Oc2c1ccc1ccccc21 | 1.78 | 5.64 | 7000 | 1.48 | 3.2 | ≥ 80 | ≥ 80 | – | –
26 | CCN1CCC[C@]2(CC(O)c3ccc4ccccc4c3O2)C1 (stereo not given in full) | – | < 5.60 | > 20000 | – | > 7.6 | – | – | – | –

Row | SMILES | logD [1] | pEC50 (Plasmodium falciparum [2]) | EC50 at 48 h [3] [nM] | logD [4] | selectivity ratio [5] | solubility [6] [µM] | solubility [7] [µM] | pEC50 (Plasmodium falciparum [8]) | pEC50 (Plasmodium falciparum [9])
27 | O=C1C[C@]2(CCCNC2)Oc2c1ccc1ccccc21 | – | 5.92 | 4000 | – | 2.4 | – | – | – | –
28 | CCN1CCC2(CCc3ccc4ccccc4c3O2)CC1 | 2.88 | 6.26 | > 20000 | 2.17 | > 52.1 | ≤ 10 | ≤ 10 | – | –
29 | O=C1CC2(CCN(CC(O)c3ccc(Cl)c(Cl)c3)CC2)Oc2c1ccc1ccccc21 (stereo not given) | – | < 5.60 | – | – | – | – | – | – | –
30 | O=C1CC2(CCN(CCc3ccccc3)CC2)Oc2c1ccc1ccccc21 | – | 6.28 | 8000 | – | 14 | – | – | – | –
31 | CCN1CCC[C@@]2(CC(=O)c3ccc4ccccc4c3O2)C1 | – | < 5.60 | 8000 | – | < 1.6 | – | – | – | –
32 | O=C1CC2(CCN(CC(O)c3ccc(F)c(F)c3)CC2)Oc2c1ccc1ccccc21 (stereo not given) | 4.51 | 6.07 | > 20000 | 2.79 | > 6.1 | ≥ 80 | ≤ 10 | – | –
33 | O=C(CN1CCC2(CC1)CC(=O)c1ccc3ccccc3c1O2)c1ccc(F)c(F)c1 | 1.82 | 5.89 | 4000 | 1.52 | 2.7 | 40 (≈ 16.9 µg/mL) | 40 (≈ 16.9 µg/mL) | – | –
34 | OC1CC2(CCN(CCc3ccc(Cl)c(Cl)c3)CC2)Oc2c1ccc1ccccc21 (stereo not given) | – | 5.68 | – | – | – | – | – | 5.88 | 5.70
35 | Fc1ccc(CCN2CCC3(CCc4ccc5c(c4O3)CCCC5)CC2)cc1F | – | < 5.60 | > 20000 | – | 4 | – | – | – | –
36 | Fc1ccc(CCN2CCC3(CCc4ccc5ccccc5c4O3)CC2)cc1F | 4.51 | 5.72 | > 20000 | 3.29 | 4 | 20 (≈ 7.87 µg/mL) | – | – | –
37 | OC1C[C@@]2(CCCN(CCc3ccc(F)c(F)c3)C2)Oc2c1ccc1ccccc21 (stereo not given in full) | – | 6.21 | > 20000 | – | > 34.5 | – | – | – | –
38 | CCN1CCC2(C=Cc3ccc4ccccc4c3O2)CC1 | – | 5.94 | 12000 | – | 9.7 | – | – | – | –
39 | O[C@H](CN1CCC2(CC1)C[C@H](O)c1ccc3ccccc3c1O2)c1ccc(F)c(F)c1 | – | 5.75 | > 20000 | – | 11 | – | – | – | –
40 | O=C(CN1CCC2(CC1)CC(O)c1ccc3ccccc3c1O2)c1ccc(F)c(F)c1 (stereo not given) | 0.89 | < 5.60 | 33000 | 1.53 | < 6.7 | 20 (≈ 8.47 µg/mL) | 20 (≈ 8.47 µg/mL) | – | –
41 | c1ccc(CCN2CCC3(CCc4ccc5ccccc5c4O3)CC2)cc1 | – | 5.69 | > 20000 | – | > 9.6 | – | – | – | –
42 | OC(CN1CCC2(CC1)CC(O)c1ccc3ccccc3c1O2)c1ccc(Cl)c(Cl)c1 (stereo not given) | – | 5.74 | – | – | – | – | – | – | –
43 | c1ccc(CN2CCC3(CCc4ccc5ccccc5c4O3)CC2)cc1 | – | < 5.60 | > 20000 | – | 4 | – | – | – | –
44 | CCN1CCC2(CC1)CC(O)c1ccc3ccccc3c1O2 (stereo not given) | 1.88 | < 5.60 | 16000 | 1.51 | 3.2 | 20 (≈ 5.95 µg/mL) | 20 (≈ 5.95 µg/mL) | – | –
45 | OC1C[C@]2(CCCN(CCc3ccc(F)c(F)c3)C2)Oc2c1ccc1ccccc21 (stereo not given in full) | – | < 5.60 | 6000 | – | 1.9 | – | – | – | –
46 | OC1CC2(CCN(CCc3ccccc3)CC2)Oc2c1ccc1ccccc21 (stereo not given) | – | 6.49 | > 20000 | – | > 68.9 | – | – | – | –
47 | O=C1C[C@@]2(CCCNC2)Oc2c1ccc1ccccc21 | – | 6.20 | 5000 | – | 9 | – | – | – | –
48 | O=C1C[C@]2(CCCN(CCc3ccc(F)c(F)c3)C2)Oc2c1ccc1ccccc21 | – | 5.74 | 10000 | – | 5.8 | – | – | – | –
49 | OC1CC2(CCN(Cc3ccccc3)CC2)Oc2c1ccc1ccccc21 (stereo not given) | – | 6.03 | 6000 | – | 5.7 | – | – | – | –
50 | O=C1CC2(CCN(CCc3ccc(Cl)c(Cl)c3)CC2)Oc2c1ccc1ccccc21 | – | < 5.60 | – | – | – | – | – | – | –
51 | OC1CC2(CCN(CCCc3ccccc3)CC2)Oc2c1ccc1ccccc21 (stereo not given) | – | 6.19 | 1000 | – | 2 | – | – | – | –

Reference: ChEMBL document CHEMBL5131470, “Structure-activity and structure-property relationship studies of spirocyclic chromanes with antimalarial activity” (Bioorg Med Chem, 2022)
